The subject of assay [1] is Rattus norvegicus. As to the kind of experiment: Antiinflammatory activity in rats by using reverse passive Arthus reaction (RPAR) assay at dose level of 50 mg/Kg by peroral administration. The format is functional. In a few lines: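 Rats fasted 24 h before and during study, water ad libitum; groups of at least six dosed by gavage in methylcellulose 1 h before iv (penile vein) BSA 1 mg sensitization under light ether; 1 h later subplantar anti-BSA 0.1 mg in right hind paw. Paw volume by mercury plethysmograph immediately and 2 h postchallenge; percent inhibition vs MC controls, ANOVA (Duncan, Dunnett).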

Assay [2] is filed under the species Rattus norvegicus. The assay can be described thus: The relative potency was evaluated by considering the potency of indomethacin as 1. In kind it is functional. Put shortly:
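Rat reverse passive Arthus paw oedema (oral gavage in methylcellulose 1 h before iv BSA, subplantar anti-BSA 1 h later, plethysmograph change over 2 h); three to five dose points; ED50 and potency relative to indomethacin standard derived by linear regression.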

With `NC[C@@H](O)c1ccccc1`, the Inhibitory response in the assay with Rattus norvegicus [1] amounted to 21%.
Molecule `CC(C)c1ccc2c(c1)C(O)C(N)CCC2` (stereo unspecified) registered an Inhibitory response with Rattus norvegicus [1] of 100%. This molecule also registered a Relative potency in the assay filed under Rattus norvegicus [2] of 0.12.
For `O=C1N[C@@H]2CCCc3cccnc3[C@@H]2O1`, the Inhibitory response with Rattus norvegicus [1] was 82%. Also, the Relative potency in the assay listed under Rattus norvegicus [2] came to 0.3.
For `CS(=O)(=O)c1ccc2c(c1)C(O)C(N)CCC2` (stereo unspecified), the Inhibitory response in the assay with Rattus norvegicus [1] was 5%.
`N[C@@H]1CCCc2cccnc2[C@@H]1O`: the Inhibitory response with Rattus norvegicus [1] is reported as 28%.
In the case of `NC[C@H]1c2ccccc2CCC[C@H]1O`, the Inhibitory response in the assay with Rattus norvegicus [1] worked out at 8%.
Molecule `CC(C)Sc1ccc2c(c1)C(O)C(N)CCC2` (stereo unspecified) returned an Inhibitory response in the assay on Rattus norvegicus [1] of 39%.
Still for that read-out and setting: under `COc1ccc2c(c1)CCCC1NC(=O)OC21` (stereo unspecified) stands 0%.
`CSc1ccc2c(c1)CCCC(N)C2O` (stereo unspecified): in the assay with Rattus norvegicus [1], the Inhibitory response is 84%. In the assay filed under Rattus norvegicus [2], this molecule gave a Relative potency of 0.04.
`COc1cc2c(cc1OC)C(O)C(N)CCCC2.Cl` (stereo unspecified): the Inhibitory response in the assay with Rattus norvegicus [1] came to 0%.
In turn, `Cl.N[C@@H]1CCCc2cccnc2[C@@H]1O` gave an Inhibitory response with Rattus norvegicus [1] of 36%.
Consider `Cl.N[C@@H]1CSCc2ccccc2[C@@H]1O`, for which the Inhibitory response in the assay on Rattus norvegicus [1] amounted to 2%.
The molecule `Cl.NC1CCCc2cc(F)ccc2C1O` (stereo unspecified) registered an Inhibitory response in the assay on Rattus norvegicus [1] of 100%. Besides, the Relative potency in the assay listed under Rattus norvegicus [2] is listed as 0.18.
For `Cl.NC1CCCc2ccc([N+](=O)[O-])cc2C1O` (stereo unspecified), in that order: 100% and 0.25.
For `COc1ccc2c(c1)CCCC(N)C2O` (stereo unspecified), in that order: 80% and 0.1.
For `C[S+]([O-])c1ccc2c(c1)C(O)C(N)CCC2` (stereo unspecified), the Inhibitory response in the assay with Rattus norvegicus [1] was 7%.
Molecule `NC1CCCc2ccc(F)cc2C1O` (stereo unspecified) displayed an Inhibitory response in the assay on Rattus norvegicus [1] of 96%. In the assay filed under Rattus norvegicus [2], this molecule showed a Relative potency of 0.15.
In the case of `Cc1ccc2c(c1)CCCC(N)C2O` (stereo unspecified), the Inhibitory response in the assay with Rattus norvegicus [1] turned out to be 93%. Besides, in the assay filed under Rattus norvegicus [2], the Relative potency worked out at 0.05.
In turn, `NC[C@@H]1c2ccccc2CCC[C@H]1O` returned an Inhibitory response with Rattus norvegicus [1] of 0%.
As to `Cc1ccc2c(c1)CCCC1NC(=O)OC21` (stereo unspecified), the Inhibitory response in the assay on Rattus norvegicus [1] stood at 28%.
In the assay with Rattus norvegicus [1], `NC1CCCc2cc(Cl)ccc2C1O` (stereo unspecified) displayed an Inhibitory response of 94%. Also, the Relative potency in the assay listed under Rattus norvegicus [2] was found to be 0.08.
With `CC(=O)Nc1ccc2c(c1)C(O)C(N)CCC2` (stereo unspecified), the Inhibitory response in the assay with Rattus norvegicus [1] turned out to be 18%.
Same read-out and setting: under `Cl.NC1CCCc2ccccc2C1O` (stereo in doubt; 4a) stands 93%.
With `NC1CCCc2ccc(Cl)cc2C1O` (stereo in doubt; 4aa), the Inhibitory response in the assay on Rattus norvegicus [1] is 44%.
For `Cl.NC1CCCc2ccccc2C1O` (stereo in doubt; 4b), in the assay on Rattus norvegicus [1], the Inhibitory response worked out at 98%. In addition, the Relative potency in the assay listed under Rattus norvegicus [2] is given as 0.15.
For `Cl.NC1CCCc2ccccc2C1O` (stereo in doubt; 4c), in that order: 11% and 0.02.
For `COc1cc2c(cc1OC)C(O)C(N)CCC2.Cl` (stereo in doubt; 4dd), in that order: 93% and 0.2.
In the assay with Rattus norvegicus [1], `COc1cc2c(cc1OC)C(O)C(N)CCC2.Cl` (stereo in doubt; 4ee) had an Inhibitory response of 13%. In addition, the Relative potency in the assay listed under Rattus norvegicus [2] is recorded as 0.03.
`COc1cc2c(cc1SC)C(O)C(N)CCC2` (stereo in doubt; 4ff) returned an Inhibitory response in the assay on Rattus norvegicus [1] of 81%. For the same molecule, the Relative potency in the assay listed under Rattus norvegicus [2] was 0.05.
`COc1cc2c(cc1SC)C(O)C(N)CCC2` (stereo in doubt; 4gg) showed an Inhibitory response with Rattus norvegicus [1] of 29%.
Same read-out and setting: under `COc1cc2c(cc1[S+](C)[O-])C(O)C(N)CCC2` (stereo in doubt; 4hh) stands 8%.
Regarding `COc1ccc2c(c1)C(O)C(N)CCC2` (stereo in doubt; 4i), the Inhibitory response in the assay on Rattus norvegicus [1] was 98%. The Relative potency in the assay listed under Rattus norvegicus [2] was found to be 0.75.
`COc1cc2c(cc1[S+](C)[O-])C(O)C(N)CCC2` (stereo in doubt; 4ii) returned an Inhibitory response with Rattus norvegicus [1] of 0%.
Take `COc1ccc2c(c1)C(O)C(N)CCC2` (stereo in doubt; 4j): the Inhibitory response in the assay on Rattus norvegicus [1] turned out to be 13%. In the assay listed under Rattus norvegicus [2], this molecule came in with a Relative potency of 0.02.
For the molecule `CSc1ccc2c(c1)C(O)C(N)CCC2` (stereo in doubt; 4k), the Inhibitory response in the assay on Rattus norvegicus [1] stood at 90%. Moreover, in the assay filed under Rattus norvegicus [2], the Relative potency is 0.56.
For `CSc1ccc2c(c1)C(O)C(N)CCC2` (stereo in doubt; 4l), in that order: 11% and 0.02.
For `CC(C)Oc1ccc2c(c1)C(O)C(N)CCC2` (stereo in doubt; 4m), in that order: 77% and 0.18.
In the case of `CC(C)Oc1ccc2c(c1)C(O)C(N)CCC2` (stereo in doubt; 4n), the Inhibitory response with Rattus norvegicus [1] worked out at 4%.
On the same count and under the same terms, under `CC(C)(C)C(=O)OCOc1ccc2c(c1)C(O)C(N)CCC2` (stereo in doubt; 4q) stands 16%; under `CC(C)(C)C(=O)OCOc1ccc2c(c1)C(O)C(N)CCC2` (stereo in doubt; 4r), 3%.
In the case of `NC1CCCc2ccc(SCc3ccccc3)cc2C1O` (stereo in doubt; 4v), the Inhibitory response with Rattus norvegicus [1] is reported as 99%.
Molecule `NC1CCCc2ccc(SCc3ccccc3)cc2C1O` (stereo in doubt; 4w) came in with an Inhibitory response in the assay on Rattus norvegicus [1] of 31%.
`NC1CCCc2ccc(Cl)cc2C1O` (stereo in doubt; 4z) displayed an Inhibitory response in the assay with Rattus norvegicus [1] of 94%. In the assay listed under Rattus norvegicus [2], this molecule came in with a Relative potency of 0.34.
For the molecule `O=C1NC2CCCc3ccccc3C2O1` (stereo in doubt; 19a), in the assay on Rattus norvegicus [1], the Inhibitory response is 77%.
The same measure, in the same setting: the figure for `O=C1NC2CCCc3ccccc3C2O1` (stereo in doubt; 19b) is 24%.
Same read-out and setting: the figure for `O=C1NC2CCCc3cc(Cl)ccc3C2O1` (stereo in doubt; 19e) is 9%.
Take `O=C1NC2CCCc3cc(F)ccc3C2O1` (stereo in doubt; 19f): the Inhibitory response in the assay on Rattus norvegicus [1] came to 39%.
On the same count and under the same terms, under `COc1ccc2c(c1)C1OC(=O)NC1CCC2` (stereo in doubt; 19g) stands 20%.
The same measure, in the same setting: the figure for `CC(C)c1ccc2c(c1)C1OC(=O)NC1CCC2` (stereo in doubt; 19h) is 7%; for `O=C1NC2CCCc3ccc(Cl)cc3C2O1` (stereo in doubt; 19i) it is 9%; for `O=C1NC2CCCc3ccc(F)cc3C2O1` (stereo in doubt; 19j) it is 19%.
Molecule `O=C1NC2CCCc3ccccc3C2O1` (stereo in doubt; 20a) had an Inhibitory response in the assay with Rattus norvegicus [1] of 92%. This molecule registered a Relative potency in the assay filed under Rattus norvegicus [2] of 0.06.
`O=C1NC2CCCc3cc(Cl)ccc3C2O1` (stereo in doubt; 20d) had an Inhibitory response in the assay with Rattus norvegicus [1] of 18%.
In the assay on Rattus norvegicus [1], `O=C1NC2CCCc3cc(F)ccc3C2O1` (stereo in doubt; 20e) came in with an Inhibitory response of 96%. The Relative potency in the assay filed under Rattus norvegicus [2] turned out to be 0.04.
Consider `COc1ccc2c(c1)C1OC(=O)NC1CCC2` (stereo in doubt; 20f), for which, in the assay on Rattus norvegicus [1], the Inhibitory response is 24%.
In the assay on Rattus norvegicus [1], `CC(C)c1ccc2c(c1)C1OC(=O)NC1CCC2` (stereo in doubt; 20g) had an Inhibitory response of 37%.
As to `O=C1NC2CCCc3ccc(Cl)cc3C2O1` (stereo in doubt; 20h), the Inhibitory response in the assay on Rattus norvegicus [1] is on record as 29%.
Regarding `O=C1NC2CCCc3ccc(F)cc3C2O1` (stereo in doubt; 20i), in the assay with Rattus norvegicus [1], the Inhibitory response amounted to 78%. In the assay listed under Rattus norvegicus [2], this molecule came in with a Relative potency of 0.03.
